In ChEMBL document CHEMBL1151686, “Antimalarial activity enhancement in hydroxymethylcarbonyl (HMC) isostere-based dipeptidomimetics targeting malarial aspartic protease plasmepsin” (Bioorg Med Chem, 2008):
pEC50, pKi: −log10 of the molar value.

Tests used:
[1] = tested on: Plasmodium falciparum; assay: Antimalarial activity against chloroquine-sensitive Plasmodium falciparum NF54 in type O+ human erythrocytes after 48 hrs as reduced [3H]hypoxanthine uptake; assay type: functional, organism-based
Summary of the method: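 NF54 parasites grown in 2.4% O+ human erythrocyte suspension in RPMI 1640 with 25 mM HEPES, 27 mM NaHCO3, 10% heat-inactivated O+ human serum, under 3% O2/4% CO2/93% N2. Compounds serially diluted in 0.2% DMSO medium, incubated with culture 48 h, then 0.6 μCi [3H]hypoxanthine added for 20 h. Harvested on glass filters, scintillation counted. IC50 from dose-response curves.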

[2] = target: Plasmepsin II (Plasmodium falciparum, UniProt P46925); assay: Inhibition of Plasmodium falciparum plasmepsin-2
Plasmepsin II, sequence (P46925 whole entry): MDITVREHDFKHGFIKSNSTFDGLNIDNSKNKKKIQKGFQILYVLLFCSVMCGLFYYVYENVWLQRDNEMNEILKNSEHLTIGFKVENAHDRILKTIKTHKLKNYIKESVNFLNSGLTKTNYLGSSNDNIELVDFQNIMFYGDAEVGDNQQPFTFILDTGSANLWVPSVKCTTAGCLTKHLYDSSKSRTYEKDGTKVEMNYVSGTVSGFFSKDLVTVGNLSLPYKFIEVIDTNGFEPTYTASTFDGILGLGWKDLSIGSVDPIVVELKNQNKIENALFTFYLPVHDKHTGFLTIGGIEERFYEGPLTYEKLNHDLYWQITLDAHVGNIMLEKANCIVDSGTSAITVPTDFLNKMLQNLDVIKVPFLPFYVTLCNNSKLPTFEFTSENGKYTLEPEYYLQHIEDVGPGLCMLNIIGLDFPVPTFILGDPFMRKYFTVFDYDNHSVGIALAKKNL
Summary of the method: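 Plm II (400 nM) hydrolysis of chromogenic substrate H-Ala-Leu-Glu-Arg-Thr-Phe-Phe(p-NO2)-Ser-Phe-Pro-Thr-OH (163 μM) in 10 mM sodium formate pH 4.0, 2% DMSO, 25 °C, with increasing inhibitor. Rates fitted to tight-binding competitive inhibition equations for Ki.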

[3] = target: Protease (Human immunodeficiency virus 1) (UniProt Q9YQ12); assay: Inhibition of recombinant HIV1 protease at 50 nM
Protease (Human immunodeficiency virus 1), sequence (Q9YQ12 as listed by the source): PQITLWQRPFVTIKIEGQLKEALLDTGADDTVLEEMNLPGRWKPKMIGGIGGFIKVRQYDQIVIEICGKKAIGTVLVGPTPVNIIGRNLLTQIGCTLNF
Summary of the method: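 Recombinant HIV-1 PR (2 μg/mL stock) was mixed with inhibitor (500 nM solution in DMSO) in MES–NaOH pH 5.5 buffer containing DTT, EDTA and 1 M NaCl. The reaction was started with substrate H-Lys-Ala-Arg-Val-Tyr-Phe(p-NO₂)-Glu-Ala-Nle-NH₂ (1.0 mM solution) and run 15 min at 37 °C, then stopped with 1M HCl. The cleaved N-terminal fragment was quantified by reversed-phase C18 HPLC.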

[4] = Cytotoxicity against rat L6 cells after 72 hrs by Alamar blue resazurin assay; assay type: cell-based; settings: read-out: TD50

Structure (SMILES): Cc1cc(O)cc(C)c1OCC(=O)N[C@@H](Cc1ccccc1)[C@H](O)C(=O)N1CSC(C)(C)[C@H]1C(=O)N[C@H]1c2ccccc2C[C@H]1O
- pEC50 [1]: 5.48
- pKi [2]: 8.30
- inhibition [3]: 98%

Structure (SMILES): CC1(C)SCN(C(=O)[C@@H](O)[C@H](Cc2ccccc2)NC(=O)COc2cccc(CO)c2)[C@@H]1C(=O)N[C@H]1c2ccccc2C[C@H]1O
- pEC50 [1]: < 5.10
- pKi [2]: 8.05
- inhibition [3]: 24%

Structure (SMILES): Cc1cc(F)cc(C)c1OCC(=O)N[C@@H](Cc1ccccc1)[C@H](O)C(=O)N1CSC(C)(C)[C@H]1C(=O)N[C@H]1c2ccccc2C[C@H]1O
- CC50 at 72 h [4]: 29000 nM
- pEC50 [1]: 5.85
- pKi [2]: 7.72
- inhibition [3]: 87%

Structure (SMILES): CC(C)c1cccc(C(C)C)c1OCC(=O)N[C@@H](Cc1ccccc1)[C@H](O)C(=O)N1CSC(C)(C)[C@H]1C(=O)N[C@H]1c2ccccc2C[C@H]1O
- CC50 at 72 h [4]: 6300 nM
- pEC50 [1]: 5.54
- pKi [2]: 7.64
- inhibition [3]: 0%

Structure (SMILES): COc1cccc(OC)c1OCC(=O)N[C@@H](Cc1ccccc1)[C@H](O)C(=O)N1CSC(C)(C)[C@H]1C(=O)N[C@H]1c2ccccc2C[C@H]1O
- pKi [2]: 6.11
- inhibition [3]: 54%

Structure (SMILES): Cc1cc(NCc2ccccn2)cc(C)c1OCC(=O)N[C@@H](Cc1ccccc1)[C@H](O)C(=O)N1CSC(C)(C)[C@H]1C(=O)N[C@H]1c2ccccc2C[C@H]1O
- CC50 at 72 h [4]: > 120000 nM
- pEC50 [1]: 6.52
- pKi [2]: 8.00
- inhibition [3]: 91%

Structure (SMILES): COc1ccc(OCC(=O)N[C@@H](Cc2ccccc2)[C@H](O)C(=O)N2CSC(C)(C)[C@H]2C(=O)N[C@H]2c3ccccc3C[C@H]2O)cc1
- pKi [2]: 6.32
- inhibition [3]: 38%

Structure (SMILES): CC1(C)SCN(C(=O)[C@@H](O)[C@H](Cc2ccccc2)NC(=O)COc2ccc(O)cc2)[C@@H]1C(=O)N[C@H]1c2ccccc2C[C@H]1O
- pEC50 [1]: < 5.10
- pKi [2]: 8.00
- inhibition [3]: 31%

Structure (SMILES): Cc1ccccc1OCC(=O)N[C@@H](Cc1ccccc1)[C@H](O)C(=O)N1CSC(C)(C)[C@H]1C(=O)N[C@H]1c2ccccc2C[C@H]1O
- pKi [2]: 6.84
- inhibition [3]: 72%

Structure (SMILES): Cc1cccc(OCC(=O)N[C@@H](Cc2ccccc2)[C@H](O)C(=O)N2CSC(C)(C)[C@H]2C(=O)N[C@H]2c3ccccc3C[C@H]2O)c1
- pEC50 [1]: < 5.10
- pKi [2]: 7.38
- inhibition [3]: 13%

Structure (SMILES): COc1ccccc1OCC(=O)N[C@@H](Cc1ccccc1)[C@H](O)C(=O)N1CSC(C)(C)[C@H]1C(=O)N[C@H]1c2ccccc2C[C@H]1O
- pKi [2]: 6.82
- inhibition [3]: 27%

Structure (SMILES): CC1(C)SCN(C(=O)[C@@H](O)[C@H](Cc2ccccc2)NC(=O)COc2ccc([N+](=O)[O-])cc2)[C@@H]1C(=O)N[C@H]1c2ccccc2C[C@H]1O
- CC50 at 72 h [4]: 63000 nM
- pEC50 [1]: 5.38
- pKi [2]: 7.60
- inhibition [3]: 53%

Structure (SMILES): CC1(C)SCN(C(=O)[C@@H](O)[C@H](Cc2ccccc2)NC(=O)COc2ccc(N)cc2)[C@@H]1C(=O)N[C@H]1c2ccccc2C[C@H]1O
- pEC50 [1]: < 5.10
- pKi [2]: 7.55
- inhibition [3]: 27%

Structure (SMILES): Cc1cc(N(C)C)cc(C)c1OCC(=O)N[C@@H](Cc1ccccc1)[C@H](O)C(=O)N1CSC(C)(C)[C@H]1C(=O)N[C@H]1c2ccccc2C[C@H]1O
- CC50 at 72 h [4]: 45000 nM
- pEC50 [1]: 5.92
- pKi [2]: 7.68
- inhibition [3]: 86%

Structure (SMILES): CCCCCNc1cc(C)c(OCC(=O)N[C@@H](Cc2ccccc2)[C@H](O)C(=O)N2CSC(C)(C)[C@H]2C(=O)N[C@H]2c3ccccc3C[C@H]2O)c(C)c1
- CC50 at 72 h [4]: 12000 nM
- pEC50 [1]: 6.37
- pKi [2]: 7.59
- inhibition [3]: 78%

Structure (SMILES): CCNc1cc(C)c(OCC(=O)N[C@@H](Cc2ccccc2)[C@H](O)C(=O)N2CSC(C)(C)[C@H]2C(=O)N[C@H]2c3ccccc3C[C@H]2O)c(C)c1
- CC50 at 72 h [4]: 64000 nM
- pEC50 [1]: 6.14
- pKi [2]: 8.15
- inhibition [3]: 84%

Structure (SMILES): CC1(C)SCN(C(=O)[C@@H](O)[C@H](Cc2ccccc2)NC(=O)COc2ccc(CO)cc2)[C@@H]1C(=O)N[C@H]1c2ccccc2C[C@H]1O
- CC50 at 72 h [4]: > 120000 nM
- pEC50 [1]: 5.96
- pKi [2]: 8.00
- inhibition [3]: 37%

Structure (SMILES): Cc1cc(NCc2ccncc2)cc(C)c1OCC(=O)N[C@@H](Cc1ccccc1)[C@H](O)C(=O)N1CSC(C)(C)[C@H]1C(=O)N[C@H]1c2ccccc2C[C@H]1O
- CC50 at 72 h [4]: > 120000 nM
- pEC50 [1]: 6.31
- pKi [2]: 8.22
- inhibition [3]: 91%

Structure (SMILES): CC1(C)SCN(C(=O)[C@@H](O)[C@H](Cc2ccccc2)NC(=O)COc2cccc([N+](=O)[O-])c2)[C@@H]1C(=O)N[C@H]1c2ccccc2C[C@H]1O
- CC50 at 72 h [4]: 58000 nM
- pEC50 [1]: 5.55
- pKi [2]: 7.42
- inhibition [3]: 12%

Structure (SMILES): CC1(C)SCN(C(=O)[C@@H](O)[C@H](Cc2ccccc2)NC(=O)COc2cccc(N)c2)[C@@H]1C(=O)N[C@H]1c2ccccc2C[C@H]1O
- pEC50 [1]: < 5.10
- pKi [2]: 7.54
- inhibition [3]: 29%

Structure (SMILES): CC1(C)SCN(C(=O)[C@@H](O)[C@H](Cc2ccccc2)NC(=O)COc2c(F)cccc2F)[C@@H]1C(=O)N[C@H]1c2ccccc2C[C@H]1O
- CC50 at 72 h [4]: 55000 nM
- pEC50 [1]: 5.48
- pKi [2]: 7.85
- inhibition [3]: 58%

Structure (SMILES): CC1(C)SCN(C(=O)[C@@H](O)[C@H](Cc2ccccc2)NC(=O)COc2cccc(O)c2)[C@@H]1C(=O)N[C@H]1c2ccccc2C[C@H]1O
- pEC50 [1]: < 5.10
- pKi [2]: 8.00
- inhibition [3]: 13%

Structure (SMILES): CC1(C)SCN(C(=O)[C@@H](O)[C@H](Cc2ccccc2)NC(=O)COc2c(Cl)cccc2Cl)[C@@H]1C(=O)N[C@H]1c2ccccc2C[C@H]1O
- pEC50 [1]: 5.28
- pKi [2]: 7.41
- inhibition [3]: 95%

Structure (SMILES): CC1(C)SCN(C(=O)[C@@H](O)[C@H](Cc2ccccc2)NC(=O)COc2ccccc2[N+](=O)[O-])[C@@H]1C(=O)N[C@H]1c2ccccc2C[C@H]1O
- pKi [2]: 7.26
- inhibition [3]: 9%

Structure (SMILES): CNc1cc(C)c(OCC(=O)N[C@@H](Cc2ccccc2)[C@H](O)C(=O)N2CSC(C)(C)[C@H]2C(=O)N[C@H]2c3ccccc3C[C@H]2O)c(C)c1
- CC50 at 72 h [4]: > 120000 nM
- pEC50 [1]: 6.35
- pKi [2]: 7.60
- inhibition [3]: 91%

Structure (SMILES): CC1(C)SCN(C(=O)[C@@H](O)[C@H](Cc2ccccc2)NC(=O)COc2ccccc2N)[C@@H]1C(=O)N[C@H]1c2ccccc2C[C@H]1O
- pKi [2]: 6.90
- inhibition [3]: 62%

Structure (SMILES): CC1(C)SCN(C(=O)[C@@H](O)[C@H](Cc2ccccc2)NC(=O)COc2ccccc2CO)[C@@H]1C(=O)N[C@H]1c2ccccc2C[C@H]1O
- pKi [2]: 6.88
- inhibition [3]: 61%

Structure (SMILES): CC1(C)SCN(C(=O)[C@@H](O)[C@H](Cc2ccccc2)NC(=O)COc2ccccc2O)[C@@H]1C(=O)N[C@H]1c2ccccc2C[C@H]1O
- pKi [2]: 6.95
- inhibition [3]: 34%

Structure (SMILES): CCCCNc1cc(C)c(OCC(=O)N[C@@H](Cc2ccccc2)[C@H](O)C(=O)N2CSC(C)(C)[C@H]2C(=O)N[C@H]2c3ccccc3C[C@H]2O)c(C)c1
- CC50 at 72 h [4]: 22000 nM
- pEC50 [1]: 6.27
- pKi [2]: 7.52
- inhibition [3]: 85%

Structure (SMILES): Cc1ccc(OCC(=O)N[C@@H](Cc2ccccc2)[C@H](O)C(=O)N2CSC(C)(C)[C@H]2C(=O)N[C@H]2c3ccccc3C[C@H]2O)cc1
- pEC50 [1]: < 5.10
- pKi [2]: 7.26
- inhibition [3]: 27%

Structure (SMILES): Cc1cc(N)cc(C)c1OCC(=O)N[C@@H](Cc1ccccc1)[C@H](O)C(=O)N1CSC(C)(C)[C@H]1C(=O)N[C@H]1c2ccccc2C[C@H]1O
- pKi [2]: 7.64
- inhibition [3]: 96%

Structure (SMILES): COc1cccc(OCC(=O)N[C@@H](Cc2ccccc2)[C@H](O)C(=O)N2CSC(C)(C)[C@H]2C(=O)N[C@H]2c3ccccc3C[C@H]2O)c1
- pEC50 [1]: < 5.10
- pKi [2]: 8.40
- inhibition [3]: 10%

Structure (SMILES): Cc1cccc(C)c1OCC(=O)N[C@@H](Cc1ccccc1)[C@H](O)C(=O)N1CSC(C)(C)[C@H]1C(=O)N[C@H]1c2ccccc2C[C@H]1O
- inhibition [3]: 98%
